Screening data: PubChem, several laboratories
An excerpt weighted towards active compounds, which were near 1.6% of everything screened.
MsrA inhibitor – bovine MsrA inhibition | purified bovine MsrA, absorbance read-out | 360,000 compounds, 0.75% hits | inhibition, % at 15.5 µM; in the data active means inhibition above about 4.5%;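 further: 0% = vehicle wells with enzyme and 100% = reference inhibitor wells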
MT1-MMP act inh – blocks activation of human MT1-MMP. HT1080 RFP-PRO-GFP cells, GFP/RFP ratio fluorescence, overnight; percent of plate control window, DMSO zero. P50281. AID 651647. 360,000 compounds, 0.061% hits. GFP/RFP ratio change, % at 20 µM;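 active means GFP/RFP ratio change of at least 30% with cell ATP level not reduced by more than half and red fluorescence within 50% of control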
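Test system: HT1080 cells expressing an RFP-PRO-GFP fluorescent reporter construct / Compound dosing: single-point 20 µM compound, 1% DMSO / Schedule: cells overnight before dosing, compound overnight, 37 °C, 5% CO2 / Evaluation: GFP/RFP fluorescence ratio / Control set: DMSO and RFP-L50D-GFP cell wells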
pCIP destab – p/CIP protein destabilization | decrease of EGFP signal, % at 10 µM | 290,000 compounds, 0.01% hits | F442A p/CIP-EGFP cells, EGFP fluorescence, 16 h | Q05BA5;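 active means EGFP signal decrease of at least 30% at 10 µM or well 3 SD below plate mean, unless failing retest; inactive means the rest, including hits failing retest or dose response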
Target sequence (Q05BA5 1-1403): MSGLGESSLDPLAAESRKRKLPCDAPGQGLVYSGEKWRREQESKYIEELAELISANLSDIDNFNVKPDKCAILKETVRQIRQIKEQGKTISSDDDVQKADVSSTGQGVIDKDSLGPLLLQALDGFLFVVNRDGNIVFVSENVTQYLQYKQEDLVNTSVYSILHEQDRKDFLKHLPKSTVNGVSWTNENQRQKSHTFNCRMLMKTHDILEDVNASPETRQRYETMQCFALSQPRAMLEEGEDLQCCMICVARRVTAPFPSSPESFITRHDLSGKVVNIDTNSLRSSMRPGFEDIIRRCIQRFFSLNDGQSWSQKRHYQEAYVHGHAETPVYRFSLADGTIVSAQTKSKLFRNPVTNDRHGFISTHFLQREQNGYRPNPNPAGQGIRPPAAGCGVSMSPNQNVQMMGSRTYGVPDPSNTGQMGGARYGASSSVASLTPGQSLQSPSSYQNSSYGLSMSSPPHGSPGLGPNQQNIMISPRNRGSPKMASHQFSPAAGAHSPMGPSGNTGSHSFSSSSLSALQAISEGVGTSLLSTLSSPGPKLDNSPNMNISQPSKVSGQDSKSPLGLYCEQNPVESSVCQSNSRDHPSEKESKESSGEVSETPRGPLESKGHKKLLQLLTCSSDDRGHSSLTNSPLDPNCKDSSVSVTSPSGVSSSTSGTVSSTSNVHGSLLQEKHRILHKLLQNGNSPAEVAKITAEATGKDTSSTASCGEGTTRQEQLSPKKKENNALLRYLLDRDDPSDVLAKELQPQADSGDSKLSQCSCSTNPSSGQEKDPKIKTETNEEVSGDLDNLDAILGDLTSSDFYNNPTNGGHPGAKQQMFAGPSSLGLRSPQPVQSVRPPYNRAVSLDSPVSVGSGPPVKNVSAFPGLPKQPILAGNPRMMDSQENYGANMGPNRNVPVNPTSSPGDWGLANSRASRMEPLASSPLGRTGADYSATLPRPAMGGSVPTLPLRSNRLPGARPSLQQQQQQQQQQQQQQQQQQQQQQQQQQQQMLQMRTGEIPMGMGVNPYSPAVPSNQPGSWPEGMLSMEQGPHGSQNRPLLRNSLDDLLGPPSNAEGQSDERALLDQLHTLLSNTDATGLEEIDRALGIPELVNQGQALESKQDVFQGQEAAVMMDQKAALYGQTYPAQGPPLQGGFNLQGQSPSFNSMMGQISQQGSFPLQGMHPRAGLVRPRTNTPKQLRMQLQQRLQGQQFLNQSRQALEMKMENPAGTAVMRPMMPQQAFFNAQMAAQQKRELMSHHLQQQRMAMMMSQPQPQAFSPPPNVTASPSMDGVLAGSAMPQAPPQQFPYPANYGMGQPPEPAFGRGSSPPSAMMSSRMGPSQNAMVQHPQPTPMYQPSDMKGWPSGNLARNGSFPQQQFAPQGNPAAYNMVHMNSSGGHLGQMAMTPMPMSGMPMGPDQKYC
bovine MsrA act – bovine methionine sulfoxide reductase A activation; purified bovine MsrA, absorbance read-out; activation, % at 10.6 µM; 360,000 compounds, 0.3% hits; AID 602163; in the data active means activation above about 7.5%;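 further: 0% = vehicle and 100% = reference activator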
SKN-1 inh – C. elegans SKN-1 inhibition; 360,000 compounds, 0.49% hits; inhibition, % at 21.8 µM; C. elegans VP596 Pgst-4::GFP/RFP ratio, acrylamide-induced, 24 h; AID 624304;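 active means interference check ratio from 0.5 to 1.5 plus GFP to RFP signal ratio inhibition reaching or exceeding a fixed threshold, cut at about 30% in these data, passing the limit was not always enough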
Numbers without * were called inactive.

`O=C(CCc1nc2ccccc2[nH]1)N1CCN(C(=O)c2ccco2)CC1` gave MsrA inhibitor 0, MT1-MMP act inh 1, pCIP destab -12, bovine MsrA act 0 and SKN-1 inh 12.
`Clc1ccc(-c2csc(NCC3CCCO3)n2)cc1` (stereo not drawn) gave MsrA inhibitor -2.
`CN(C(=O)c1cn(C)c2ccccc12)c1ccc(Oc2cccnc2)cc1` gave MsrA inhibitor 0.
For O=[N+]([O-])c1cc2c(cc1Br)-c1ccccc1C2 the results were MsrA inhibitor -1, MT1-MMP act inh 2, bovine MsrA act -3 and SKN-1 inh 52*.
Screening COCCN1Cc2cc(C(=O)OC)c3c(c2C1=O)c1cc(F)ccc1n3C(=O)c1ccccc1 returned MsrA inhibitor 0.
CC(=O)c1ccc(N2CCN(C(=O)C3CCN(S(=O)(=O)c4cccs4)CC3)CC2)cc1 was read as MsrA inhibitor 4.6*, MT1-MMP act inh -9, pCIP destab -5, bovine MsrA act -5 and SKN-1 inh 3.
For c1ccc(SCc2cc(-c3ccccc3)no2)cc1 the results were MsrA inhibitor 0, MT1-MMP act inh -4, pCIP destab -19, bovine MsrA act -1 and SKN-1 inh 55*.
For Cc1ccc(C2c3c(n[nH]c3C)C(=O)N2Cc2ccccc2)cc1 (stereo not drawn) the results were MsrA inhibitor 1.
Screening C#CCN(Cc1cccc(F)c1)C(=O)c1nnc2c3cc(F)ccc3n(S(=O)(=O)c3ccc(OC)cc3)c2n1 returned MsrA inhibitor -1.
`Cc1cc(C(F)(F)F)n2nc(-c3cnn(C)c3C(F)(F)F)cc2n1` gave MsrA inhibitor 1, MT1-MMP act inh -4, pCIP destab 7, bovine MsrA act 7.7* and SKN-1 inh 5.
CCOC(=O)C1=C(C(=O)OCC)C2N(Cc3ccc(Br)cc3)c3ccccc3[C@@]23C[C@@H](C(=O)OC)N(S(=O)(=O)c2cccs2)C3=N1 (stereo partly drawn) was read as MsrA inhibitor 2.
O=C(/C=C/c1ccco1)Nc1ccc(CN2CCOCC2)cc1 was read as MsrA inhibitor -1, MT1-MMP act inh 1, pCIP destab 0, bovine MsrA act -2 and SKN-1 inh 14.
For COc1cccc(C2=NN(C(C)=O)C(c3cccs3)C2)c1 (stereo not drawn) the results were MsrA inhibitor -1, MT1-MMP act inh 0, pCIP destab -3, bovine MsrA act -2 and SKN-1 inh 36*.
Screening O=C(Nc1nc(-c2nc3ccccc3s2)cs1)c1ccco1 returned MsrA inhibitor 1, MT1-MMP act inh 4, pCIP destab 4, bovine MsrA act -1 and SKN-1 inh 9.
For c1ccc2nc(-c3ccc(-n4ccnc4)cc3)ccc2c1 the results were MsrA inhibitor 2, MT1-MMP act inh 5, pCIP destab -16, bovine MsrA act -2 and SKN-1 inh 66*.
`CN(CCOCCOc1ccc(Cl)cc1Br)Cc1ccccc1` gave MsrA inhibitor -1, MT1-MMP act inh 0, pCIP destab 38*, bovine MsrA act 0 and SKN-1 inh 5.
For Clc1ccc(OCCCCCN2CCOCC2)cc1 the results were MsrA inhibitor 0, MT1-MMP act inh -1, pCIP destab 0, bovine MsrA act 0 and SKN-1 inh 39*.
For Cc1cc(C)n(-c2nc3ccccc3n3cnnc23)n1 the results were MsrA inhibitor 3, MT1-MMP act inh 11, pCIP destab 0, bovine MsrA act -13 and SKN-1 inh 38*.
`Cc1oc2c(CN(C)C)c(O)ccc2c(=O)c1-c1cscn1` gave MsrA inhibitor 4.8*, MT1-MMP act inh 6, pCIP destab -8, bovine MsrA act -5 and SKN-1 inh 1.
Screening Cn1c(-c2ccc(Br)o2)nc2ccccc21 returned MsrA inhibitor 1, MT1-MMP act inh 0, pCIP destab 4, bovine MsrA act -1 and SKN-1 inh 14.
O=C(O)c1ccccc1C(=O)Nc1ccc(Oc2ccccc2)cc1 was read as MsrA inhibitor -1, MT1-MMP act inh 0, pCIP destab -1, bovine MsrA act 0 and SKN-1 inh 8.
For N/C(=N\N=C/c1ccc(F)cc1)N/N=C\c1ccc(F)cc1 the results were MsrA inhibitor 1, MT1-MMP act inh 10, pCIP destab -5, bovine MsrA act -1 and SKN-1 inh 51*.
`O=C(NCCO)c1cccc(-c2ccc3nncn3c2)c1` gave MsrA inhibitor 1, MT1-MMP act inh 1, bovine MsrA act -3 and SKN-1 inh 48*.
For COc1ccc(NC(=O)N(C)C[C@H]2OCc3cn(nn3)CCCC(=O)N([C@H](C)CO)C[C@@H]2C)cc1 the results were MsrA inhibitor 2.
C#CCOCCOCCOCCNc1nc(N2CCN(C(=O)[C@H]([C@@H](C)CC)n3cc(CCC(=O)O)nn3)CC2)nc(N2CCN(C(=O)[C@H](C)n3cc(CCCN=C(N)N)nn3)CC2)n1 was read as MsrA inhibitor 1, MT1-MMP act inh -3, pCIP destab -4, bovine MsrA act -2 and SKN-1 inh 18.
Screening C=CCN1CC(COCCCC)Oc2ccc(Cl)cc2S1(=O)=O (stereo not drawn) returned MsrA inhibitor 0.
`N#C/C(=C\c1ccco1)Sc1nc2ccccc2s1` gave MsrA inhibitor 3, MT1-MMP act inh -4, pCIP destab -10, bovine MsrA act -6 and SKN-1 inh 45*.
Screening COc1ccc(S(=O)(=O)N2CCOCC2)cc1NC(=O)COC(=O)c1[nH]c(C)c(C(C)=O)c1C returned MsrA inhibitor 0, MT1-MMP act inh 1, bovine MsrA act -7 and SKN-1 inh 10.
`O=[N+]([O-])c1ccc2cn(-c3ccccc3)nc2c1` gave MsrA inhibitor 2, MT1-MMP act inh 2, pCIP destab -10, bovine MsrA act -12 and SKN-1 inh 57*.
Screening COC(=O)C1=C(C)N(C)C(=NCc2cccc(C(F)(F)F)c2)NC1c1ccccc1 (stereo not drawn) returned MsrA inhibitor 0.
For Cc1nnc(N/N=C/c2ccc(-c3ccc(Br)cc3)o2)n1N the results were MsrA inhibitor 2, MT1-MMP act inh 4, pCIP destab -15, bovine MsrA act 2 and SKN-1 inh 12.
For Cc1cccc(/N=C/c2nc(-c3ccccc3Br)oc2O)n1 the results were MsrA inhibitor 1, MT1-MMP act inh 0, pCIP destab -8, bovine MsrA act -7 and SKN-1 inh 0.
For COc1cccc(-c2cccc3c4c([nH]c23)[C@@H]2C[C@H]3[C@@H](C(=O)N2CC4)[C@H](C)ON3C)c1 the results were MsrA inhibitor 1.
`N#Cc1ccccc1NC(=O)Nc1ccc(Cl)cc1` gave MsrA inhibitor 0, MT1-MMP act inh 3, pCIP destab 2, bovine MsrA act -5 and SKN-1 inh 0.
CC(CN(C)Cc1ccccc1)OC(=O)c1ccccc1F (stereo not drawn) was read as MsrA inhibitor 0, MT1-MMP act inh -1, pCIP destab 8, bovine MsrA act -1 and SKN-1 inh 0.
